# Screens as filed in PubChem BioAssay.
# Calb FLC: C. albicans growth inhibition with fluconazole, primary screen, CaCi-2 strain, Alamar Blue fluorescence | C. albicans CaCi-2 (fluconazole-resistant clinical isolate) + fluconazole, 48 h | growth inhibition, % (test concentration not listed) | 0.57% of 300,000 active;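 active means growth inhibition above about 58% in most replicates, limit read from the data, passing the limit was not always enough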;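 further: all wells also contain fluconazole at 8 µg/ml as a sub-toxic cotreatment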
# T cruzi repl: inhibitors of intracellular T. cruzi growth, primary screen, luminescence, NIH3T3 host cells | T. cruzi beta-gal in NIH3T3, 90 h | inhibition, % (concentration not given with the values) | 1.4% of 300,000 active | AID 1885, 2009;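 active means mean inhibition across valid replicates above about 55%, limit read from the data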;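 further: signal also drops with host cell toxicity which is not excluded here; higher percent means less beta-gal luminescence so fewer parasites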
#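 compound dosing = single 50 nL compound addition per well in DMSO | material = NIH/3T3 host cells with β-galactosidase reporter T. cruzi | input = 5,000 host fibroblasts per well | timing = ≥90 h infection period, 3 h prior cell attachment | read-out basis = percent inhibition of parasite-derived β-gal signal | detection = GalScreen β-gal luminescence, detergent lysis, 60 min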
# Beta cell apopt: inhibitors of cytokine-induced beta cell apoptosis, primary screen, luminescence; protection from apoptosis, % (concentration not given with the values); INS-1E cytokine-induced death, ATP luminescence, 48 h; percent of positive-control rescue, neutral wells zero; 0.8% of 300,000 active;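 active means Every replicate reaches about 75%, or at least half do and their mean reaches it too, limit read from the data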;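 further: higher means more ATP so stronger rescue from cytokine killing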
# CSC inhib: cancer stem cell viability inhibitors, primary screen, luminescence. cancer stem cell-like cells viability. inhibition, % at 7.5 µM. 1.1% of 300,000 active. AID 2717, 2010; in the data active means inhibition above about 75%; tested in HMLE shEcad cells
# Mdm2 MdmX PPI: inhibitors of human Mdm2-MdmX association, primary screen, cell-based, luminescence, split luciferase, SaOS-2, uHTS. Protein Mdm4 (Homo sapiens) + E3 ubiquitin-protein ligase Mdm2 (Homo sapiens), …. SaOS-2 split-luciferase Mdm2/MdmX complementation. inhibition, % at 8 µM. 3% of 330,000 active;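 active means inhibition of at least 50% at 8 µM in the primary screen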
# SKKanGAS inh: S. pyogenes SKKanGAS growth inhibitors in kanamycin, primary screen, streptokinase expression inhibitor project, SKKanGAS strain, BacTiter-Glo luminescence; inhibition, % at 7.5 µM; 6 h; 1.3% of 300,000 active;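 active means mean replicate score, as percent of positive control median, at least 50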;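 further: strain carries kanamycin resistance gene driven by streptokinase promoter and grows in 40 µg/ml kanamycin; loss of luminescence reflects streptokinase promoter inhibition or plain growth inhibition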
# Mdm2 MdmX conf: Mdm2-MdmX complex disruptors, retested hits, confirmation, luminescence, single concentration; shares compounds with Mdm2 MdmX PPI; Mdm2-MdmX binding, luminescent assay; inhibition, % at 8 µM; 55% of 10,000 active; AID 489028, 2010; in the data active means inhibition above about 40%
# Full FLuc ctr: full-length luciferase signal inhibition, confirmation, counter-screen for Mdm2/MdmX interaction inhibitor project, cell-based, single concentration, SaOS-2 | shares compounds with Mdm2 MdmX PPI | SaOS-2 full-length luciferase counterscreen, luminescence | inhibition, % at 8 µM | 77% of 6,200 active | AID 504607, 2011;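 active means mean inhibition at 8 µM reaching about 37%, which flags the compound as non-specific, limit read from the data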;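 further: p53-null SaOS-2 cells with luciferase driven by a doxycycline-inducible promoter; compound on cells about two nights before reading with doxycycline added after day one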
# A number is an active result; . = inactive; / = not tested or not shown. Only some compounds are listed: those with a hit (about 5.7% of all), similar ones and a draw of the others.
SMILES,Calb FLC,T cruzi repl,Beta cell apopt,CSC inhib,Mdm2 MdmX PPI,SKKanGAS inh,Mdm2 MdmX conf,Full FLuc ctr
COc1ccccc1OCCNC(=O)c1ccc2c(c1)CCC2,.,.,.,.,.,.,/,/
CCOC(=O)c1c(NC(=O)Cc2ccccc2)sc2c1CC(C)(C)NC2(C)C,.,.,.,.,.,.,/,/
Cc1cccc(N(Cc2ccccc2)C(=O)CSC(C)C(=O)Nc2cc(C)on2)c1 (stereo unspecified),.,.,.,.,.,.,/,/
COc1ccc(-c2cn(-c3ccc(OC)cc3)c3[n+]2-c2ccccc2CC3)cc1,.,.,132,.,57,.,.,/
CC(/C=N/NC(=O)c1cc(-c2ccc(Cl)cc2)nc2ccccc12)=C\c1ccco1,.,.,.,.,66,.,.,/
S=C(Nc1ccc(Cl)c(Cl)c1)NC1CCN(Cc2ccccc2)CC1,.,.,.,/,97,.,52,.
O=C(Cn1nc(-c2ccccc2)ccc1=O)N1CCCCC1,.,.,.,.,.,.,/,/
